# Shown are actives, neighbours in structure and some others; about 4.9% of the full set was active somewhere.
# PHOSPHO1 inh: PHOSPHO1 (human) inhibition | Q8TCT1 | recombinant PHOSPHO1, absorbance phosphatase assay | inhibition, % at 13.3 µM | 290,000 tested, 1.1% active; in the data active = inhibition above about 60%
# Target sequence (Q8TCT1 whole entry, looked up): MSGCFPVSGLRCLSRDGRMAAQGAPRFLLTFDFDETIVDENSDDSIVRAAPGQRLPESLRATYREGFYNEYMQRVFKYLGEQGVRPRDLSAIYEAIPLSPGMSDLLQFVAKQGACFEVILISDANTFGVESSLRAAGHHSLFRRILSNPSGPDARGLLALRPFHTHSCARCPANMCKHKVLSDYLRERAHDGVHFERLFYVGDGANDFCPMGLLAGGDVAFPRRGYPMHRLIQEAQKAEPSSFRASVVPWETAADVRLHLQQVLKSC
# Hep lipid drop: modulators of hepatic lipid droplet formation | inhibition, % at 6.5 µM | AML12 mouse hepatocytes, oleate lipid droplets, BODIPY imaging | 240,000 tested, 0.4% active | AID 1656;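 active = lipid droplet intensity inhibited by at least 50%, with more than 500 cells counted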
#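 System: AML12 hepatocytes (mouse). Probe or stimulus: oleic acid at 100 µM to induce lipid droplet formation. Times: overnight treatment with compound plus oleate. Detection: Image-based BODIPY and DAPI two-channel analysis. Evaluation: percent inhibition of filter-corrected integrated lipid droplet intensity per well.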
# HSF-1 act: increases HSF-1 driven luciferase reporter signal. AID 504408. NIH3T3-HGL HSF-1 luciferase reporter, MG132, 8 h; 100% = twice DMSO control signal. activation, % at 9 µM. 300,000 tested, 1.7% active;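 active = mean replicate activation of at least 50% with a set share of replicates each reaching 50%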;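 note: 0% = median of the neutral control wells and 100% = twice that signal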
# CHT allo act: allosterically activates the human high affinity choline transporter; Q9GZV3; CHT-expressing cells, membrane potential dye, choline EC20; hits give high values; LV-AA mutant CHT in HEK293 cells; B-score at 10 µM; 310,000 tested, 0.49% active;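 active = initial fluorescence not abnormally high and integrated response B-score, plate-corrected, over 3 SD above library mean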
# HSF1 inh: HSF1 inhibition | NIH3T3-HGL HSE-luciferase, MG132-induced, luminescence 8 h; hits give low values | activity change, negative = inhibition, % at 7.5 µM (by protocol) | 300,000 tested, 0.77% active;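 active = more than half of replicate wells show activity change below -50%, luminescence cut by over half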;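 note: luciferase reports HSF-1 transcriptional activity via heat shock element; 0% = median of DMSO wells and -100% = zero luminescence signal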
# CHT inh: inhibitors of human choline transporter CHT. Q9GZV3. CHT-expressing cells, membrane potential dye, choline response; hits give low values. B-score at 10 µM. 310,000 tested, 0.86% active;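 active = B-score over 3 SD under the library average, and starting fluorescence ratio not unusually high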;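 note: choline stimulus applied at its EC90 after an EC20 pre-addition; B-score computed on integrated fluorescence ratio after choline addition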
# CHT inh conf: human CHT inhibition, confirmatory screen | shares compounds with CHT inh | AID 493221 | CHT activity remaining % of control (hits give low values), % at 10 µM | 2,400 tested, 70% active | CHT-expressing cells, choline membrane potential dye; LV-to-AA substituted CHT, HEK293 cells;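 active = choline transporter activity left, mean of duplicates at 10 µM, below buffer-only control mean minus 3 SD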;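 note: depolarization triggered by choline at its EC90 following an EC20 pre-addition; 0% = hemicholinium-3 full block and 100% = buffer-only control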
# HEK293 MPD ctr: activity in parental HEK293 cells lacking CHT; membrane potential ratio readout (active if shifted either direction beyond buffer ±3SD; no single direction) at 10 µM; 2,400 tested, 4% active; membrane potential dye, choline response; active = decrease or increase beyond buffer ±3SD; shares compounds with CHT inh;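 note: parental cells lack the transporter so any hit is non-specific; ratio is peak minus trough fluorescence over baseline after EC90 choline challenge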
# CHT act confirm: human CHT activation, confirmatory screen; shares compounds with CHT allo act; CHT-expressing cells, membrane potential dye fluorescence (FDSS); % of choline EC20–EC90 response window; HEK293 expressing CHT LV-AA mutant; choline added at its EC20; activation, % at 10 µM; 2,500 tested, 91% active; AID 504833;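 active = primary screen active, with duplicate mean activation above negative control mean plus 3 SD, cut at about 11% in these data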
# HEK293 MP dye: CHT activator counter-screen hit in parental HEK293 cells | membrane potential dye fluorescence (FDSS); measured after EC20 choline addition | AID 623908 | shares compounds with CHT allo act | 2,500 tested, 62% active | ratio readout change at 10 µM, hits read low;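 active = duplicate-averaged ratio beyond 3 SD from buffer wells, up or down, though filed actives are nearly all decreases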
# An asterisk follows results filed as active; i = inactive; ? = inconclusive; · = not tested or not shown.
SMILES,PHOSPHO1 inh,Hep lipid drop,HSF-1 act,CHT allo act,HSF1 inh,CHT inh,CHT act confirm,HEK293 MP dye,others
Cc1sc2nc(CN3CCCC3)nc(N3CCC(C(N)=O)CC3)c2c1C,-1,14,11,8.9*,-1,i,67*,-54*,
Cn1c(=O)c2c(nc(N3CCN(C(=O)c4ccco4)CC3)n2CCSc2ncccn2)n(C)c1=O,5,3,-5,7.1*,-8,i,57*,-58*,
Cc1[nH]n(-c2ccccc2)c(=O)c1N=Nc1ccc(C#N)cc1,18,0,10,i,0,i,·,·,
CCOc1cc(C(=O)N2CCC(CC3CC(c4ccc(Cl)cc4)=NO3)(C(=O)NCC3CCCCC3)CC2)cc(OCC)c1OCC (configuration not stated),-2,40,5,i,5,i,·,·,
CC(NC(=O)c1ccc(Br)cc1)c1ccc2c(c1)CCCC2 (configuration not stated),-21,6,5,i,3,-9.7*,·,·,CHT inh conf=i;HEK293 MPD ctr=i
Brc1ccc2nc(-c3cccs3)c(NCC3CCCO3)n2c1 (configuration not stated),-99,-34,32,6.7*,18,i,10,i,
CCN(CC)CCNC(=O)c1ccc(NC(=O)c2ccc3c(c2)CCC3)cc1,20,-2,-3,i,-1,i,·,·,
O=C(CCc1ccccc1)Nc1ccccc1,3,-3,-9,i,-1,i,·,·,
Cn1c(C(=O)NCCCN2CCCC2=O)cc2c(=O)n(C)c3ccccc3c21,-3,·,17,i,0,i,27*,-32*,
Cc1ccc(C(c2nnnn2C2CCCCC2)N(C)C2CCCCC2)cc1 (configuration not stated),8,-32,30,i,11,i,6,i,
O=C(NC1CCCCCCC1)c1ccc(S(=O)(=O)N2CCCC2)cc1,8,·,9,i,2,-11*,·,·,CHT inh conf=44%*;HEK293 MPD ctr=i
Cc1cc(Cl)ccc1OC(C)C(=O)NN=C1CCCCCC1 (configuration not stated),23,·,6,i,-4,i,·,·,
O=C(NCc1ccccn1)c1ccc(Br)s1,0,3,12,i,1,i,·,·,
Cc1ccccc1S(=O)(=O)Nc1nc2ccccc2nc1NCCO,3,0,-6,i,-7,i,·,·,
Cc1ccc(-c2cccc(CN3CCN(C(C)C)C(CCO)C3)c2)o1 (configuration not stated),35,-13,-2,i,4,-5.3*,·,·,CHT inh conf=37%*;HEK293 MPD ctr=i
CCOC(=O)c1nc(S(C)(=O)=O)ncc1Cl,6,·,·,i,·,-6.3*,·,·,CHT inh conf=47%*;HEK293 MPD ctr=i
Cc1nn(CC2CC2)c(=O)n1-c1ccc(Oc2ccccc2)cc1,6,-4,-6,i,7,-12*,·,·,CHT inh conf=59%*;HEK293 MPD ctr=i
CCc1ccc(NC(=O)C(C)Nc2ccc(S(=O)(=O)NC(C)=O)cc2)cc1 (configuration not stated),46,·,29,i,5,i,·,·,
COc1ccc(-c2noc(CNC(=O)c3ccoc3C)n2)cc1,2,11,5,i,2,i,·,·,
Cc1ccc(-n2cccn2)c(CN2CCCC(CNC(=O)c3ccc(F)cc3)C2)c1 (configuration not stated),28,4,-8,i,0,i,39*,i,
CCCCCCc1ccc(N2C[C@H](CCCCC)[C@@H](CC(=O)NCc3ccccc3)C2=O)cc1,-2,·,18,i,3,i,·,·,
CCCn1c(N2CCN(Cc3cccc(C)c3)CC2)nc2c1c(=O)[nH]c(=O)n2C,-11,·,0,i,4,i,12*,-28*,
COc1ccc(C(=O)NC2CCCCC2)cc1OC1CCN(C(C)C)CC1,23,-20,1,i,-2,-7.7*,·,·,CHT inh conf=9.8%*;HEK293 MPD ctr=i
Cc1ccc(C(=O)C[n+]2cccc(C(N)=O)c2)cc1,-4,0,-13,i,3,i,·,·,
COc1cc2cc[n+](Cc3ccc([N+](=O)[O-])cc3)cc2cc1OC,33,7,-34,7.1*,-22,i,71*,-79*,
SMILES,PHOSPHO1 inh,Hep lipid drop,HSF-1 act,CHT allo act,HSF1 inh,CHT inh,CHT act confirm,HEK293 MP dye,others
Cc1ccc(N/C(N)=N/c2nc(CSc3nnc(N)s3)cc(=O)[nH]2)cc1,-6,·,·,i,·,i,5,i,
COc1ccc(N2CCN(CC(=O)N3c4ccccc4CC3C)CC2)cc1 (configuration not stated),-25,-37,4,i,3,i,·,·,
Cc1cccc(N2CCCC2=Nc2ccc(Br)cc2C#N)c1,16,·,3,i,11,i,·,·,
CC(C)Cc1cc(C(=O)Nc2ccc3c(c2)OCO3)no1,-34,3,16,i,17,i,·,·,
O=Cc1ccccc1OCCCOc1cccc2cccnc12,19,-14,30,i,21,i,·,·,
O=C(CNC(=O)/C(=C\c1ccc(F)cc1)NC(=O)c1ccccc1)OCc1ccccc1,36,·,4,i,0,i,·,·,
COc1cnc(-c2ccccn2)nc1N(C)C,12,·,-15,i,-6,i,33*,-36*,
Cc1ccc2nc(C)cc(Nc3ccc4c(c3)OCCO4)c2c1,-14,·,-9,i,-20,i,21*,-44*,
CCn1c(/C=C/c2ccccc2)nc2ccccc21,26,·,?,i,39,i,·,·,
CCOC(=O)c1cc(-c2ccncc2)nc2c1c(C)nn2-c1ccccn1,·,·,14,7.7*,-7,i,30*,-20*,
Cc1cc(NS(=O)(=O)c2ccc(NC(=O)c3cnc4scc(C)n4c3=O)cc2)nc(C)n1,2,6,5,6.2*,-1,i,33*,-27*,

# Screening data: PubChem, several laboratories
